Tested on: MS2 coat protein
Assay: apparent Kd, MS2 coat protein; higher = weaker binding; RNA-MaP array; FMN 200 µM where present
How it was run: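 Stalled E. coli RNA polymerase transcribed the designs on Illumina sequencing-chip clusters. SNAP-549-labelled MS2 coat protein was titrated from 0.7 or 1.5 nM, doubling to 3 µM, without and then with constant ligand, in 100 mM Tris-HCl pH 7.5, 80 mM KCl, 4 mM MgCl2, BSA, DTT, yeast tRNA and Tween-20. Per-cluster binding curves were fitted to green signal normalised to red-channel RNA signal and control-cluster median Fmax. The apparent Kd is the median of the filtered fits.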

[1] = designed as: ON switch for flavin mononucleotide, no ligand
[2] = ligand present: flavin mononucleotide, designed as: ON switch for flavin mononucleotide
[3] = designed as: OFF switch for flavin mononucleotide, no ligand
[4] = ligand present: flavin mononucleotide, designed as: OFF switch for flavin mononucleotide

GCCAUCACAUGAGGAUAUGCUCGGGUUUCCCGAGCAGAAGGCAUGUCAUAGGACAUGAGGAUCACCCAUGUAGUUAAGAUGGCA
apparent Kd [1]: 507 nM | apparent Kd [2]: 17.1 nM

GCCAUCGCAUGAGGAUAUGCUCCCGUUUCGGGAGCAGAAGGCAUGUAAUAAGACAUGAGGAUCACCCAUGUAGUUAAGAUGGCA
apparent Kd [1]: 7.36 nM | apparent Kd [2]: 5.32 nM

GCCAUCGCAUGAGGAUAUGCUCCGGUUUCCGGAGCAGAAGGCAUGUCAUAAAACAUGAGGAUCACCCAUGUAGUUAAGAUGGCA
apparent Kd [1]: 8.86 nM | apparent Kd [2]: 5.18 nM

GCCAUCGCAUGAGGAUAUGCUCCGGUUUCCGGAGCAGAAGGCGUGUCAUAAGACAUGAGGAUCACCCAUGUAGUUAAGAUGGCA
apparent Kd [1]: 246 nM | apparent Kd [2]: 10.6 nM

GCCAUCGCAUGAGGAUAUGCUCGGGUUUCCCGAGCAGAAGGCAUGUCACAAGACAUGAGGAUCACCCAUGUAGUUAAGAUGGCA
apparent Kd [1]: 190 nM | apparent Kd [2]: 9.98 nM

GCCAUGCUGGUGACGGAUAACACAUGAGGAUCACCCAUGUACAGAAGGCGGAAUUAGCGUAGGACCGAGGAUAUGUACGUGAGG
apparent Kd [3]: 89.5 nM | apparent Kd [4]: 26.4 nM

GCCAUGUUAGGAUAUGCCAUUAUACUGCUGGGUAUAGAUUGGUAGAAGGAACAUGAGGAUCACCCAUGUUCGGG
apparent Kd [3]: 83.9 nM | apparent Kd [4]: 178 nM

GCCCUAAAGCGGGCCGACCAUACAUGAGGAUCACCCAUGUCGAGAAGGUGCUCACGGGUGGGUGGCAAGGAUAUCGGGUCGGAA
apparent Kd [1]: 65.6 nM | apparent Kd [2]: 32.6 nM

GCCCUCGCUGAGGAUAUUAUCUGGUUCGAUUGAUAAGAAGGCAGUACAUGAGGAUCACCCAUGUGGUUCGUCCG
apparent Kd [3]: 76.7 nM | apparent Kd [4]: 363 nM

GCCCUUCGUGGAAGGGCAAAAGGACAGGAUAUCGCUUAAACAUGAGGAUCACCCAUGUCCGUUAACGAGAAGGGUCGAAUAAAU
apparent Kd [1]: 64.2 nM | apparent Kd [2]: 12 nM

GCCGAACAUGAGGAUCACCCAUGUCCGGGUAGUCAAGGAUAUGGGAAGGCAAUGCCGUGGCCAGAAGGUGGCUAUC
apparent Kd [1]: 99.3 nM | apparent Kd [2]: 21.3 nM

GCCGAAGGACCCUGACGGGUCGGCUAGGAUAUACAUGAGGAUCACCCAUGUGCGGUUAUUCACGAGUAGAAGGAGCCUCGGCAA
apparent Kd [3]: 101 nM | apparent Kd [4]: 80.9 nM

GCCGAUUAAGUCAGGAUAUACCUAUGGAUACAUAGGUAGAAGGGACAUGAGGAUCACCCAUGUUCCUCUACGGC
apparent Kd [3]: 12.9 nM | apparent Kd [4]: 25.8 nM

GCCGCUGUAGGAUAUGCCAGGGUGGCAGCUUGAUGUGUGGCACAUGAGGAUCACCCAUGUAGAAGGACAGAAAG
apparent Kd [3]: 18.7 nM | apparent Kd [4]: 50.8 nM

GCCGGGUAGGCAGGAUAUCCUCGCGCAAACACAUGAGGAUCACCCAUGUACACAAAACGUGAUAUGGAGAAGGGCCAACCCACG
apparent Kd [1]: 24.1 nM | apparent Kd [2]: 5.8 nM

GCCUAAAGUGAGGAUAUCUAGCGCGUAAAGGCAGGAGAAGGUGCAACAUGAGGAUCACCCAUGUAGGCUGUCUA
apparent Kd [3]: 19.5 nM | apparent Kd [4]: 20 nM

GCCUCACAUGAGGAUCACCCAUGUCAGGAUAUAGGAGGCAGUAGAUAUCCUACCGCCGCUAGAAGGGACUGGCA
apparent Kd [3]: 49.1 nM | apparent Kd [4]: 131 nM

GCCUCACAUGAGGAUCACCCAUGUCAGGAUAUCUAAGGCGAAGUGCAAGCACCUCGUGAGAGAAGGGACGUCAA
apparent Kd [3]: 23.2 nM | apparent Kd [4]: 47.6 nM

GCCUCACAUGAGGAUCACCCAUGUCAGGAUAUCUAAGGCGAGGUGCAGGCACUUCGUGAGAGAAGGGACGUCAA
apparent Kd [3]: 21.4 nM | apparent Kd [4]: 49.8 nM

GCCUCAGAAUUAAUUGUGAGAGGCAGAAGGCUAUAUCUCGUGGUAAACAUGAGGAUCACCCAUGUAGAGGAUAUGCUAUUACAG
apparent Kd [3]: 8.25 nM | apparent Kd [4]: 9.99 nM

GCCUCAGAAUUAAUUGUGAGAGGCAGAAGGCUAUAUCUCGUGUUAAACAUGAGGAUCACCCAUGUAGAGGAUAUGCUAUUACAG
apparent Kd [3]: 9.3 nM | apparent Kd [4]: 10.6 nM

GCCUCAUAGUAGAAGGGACUUAGACAGUAAAGCAAAUAGAGGAAUUAACAUGAGGAUCACCCAUGUCAGGAUAUACUAAGAGGC
apparent Kd [3]: 11.3 nM | apparent Kd [4]: 12.1 nM

GCCUCAUCCGUCAGGAUAUACAGCCGCUCCCUGUUGUAGAAGGGACAUGAGGAUCACCCAUGUACGUACCACCC
apparent Kd [3]: 53.6 nM | apparent Kd [4]: 117 nM

GCCUUAUCGGUCAGGAUAUACACCCGUCACUUCUUGUAGAAGGGACAUGAGGAUCACCCAUGUACAUUACAUUG
apparent Kd [3]: 313 nM | apparent Kd [4]: 177 nM

GCGAAUUUGUGAGGAUAUACAUAAUUUAUAACUGUAGAAGGCACAAACCUCAAGACAUGAGGAUCACCCAUGUGGAAUUUCGCU
apparent Kd [3]: 131 nM | apparent Kd [4]: 192 nM

GCGAUAUUGUAAGGAUAUACUCUGUGAUGAAGAGUAGAAGGUACUUACAUGAGGAUCACCCAUGUUUAACGAGAUACUAAUCGC
apparent Kd [1]: 16.6 nM | apparent Kd [2]: 13.1 nM

GCGAUUUUGUAGAAGGUACGUGAUUAGACAAAGUAAGGAUAUACUGACAUGAGGAUCACCCAUGUAUUAAUAGUUAACAGUCGC
apparent Kd [1]: 25.4 nM | apparent Kd [2]: 14.9 nM
